# Legend:
# [1] = test system: L1210; assay: Inhibition of incorporation of tritiated thymidine in the DNA of actively growing L1210 cells; assay type: functional, cell-based; conditions: Mus musculus
# Summary of the method: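 Actively growing L1210 cells are exposed to the drug, dissolved first in Me₂SO (final Me₂SO 1%). Incorporation of tritiated thymidine into DNA or tritiated uridine into RNA is measured. IC₅₀ is the concentration giving 50% reduction in incorporation.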
# [2] = test system: L1210; assay: Inhibition of incorporation of tritiated uridine in the RNA of actively growing L1210 cells; conditions: Mus musculus
# [3] = test system: B16; assay: Antitumor activity in mice against melanoma B16 cells at 2.2 uM/kg was expressed as ratio of average survival time; assay type: functional, Mus musculus
# [4] = test system: P388; assay: Antitumor activity in mice against leukemia P388 cells at 1.7 uM/kg was expressed as ratio of average survival time; assay type: functional, Mus musculus
# Summary of the method: (§1)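 Mice bearing P388 leukemia were tested under NCI protocols, with doses given in µmol/kg. Toxicity was evaluated on day 5. Efficacy is reported as T/C, the mean survival time of treated mice divided by that of untreated controls, ×100. Values are usually the average of two tests. A T/C above 120 was taken as activity.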
# [5] = test system: P388; assay: Antitumor activity in mice against leukemia P388 cells at 0.85 uM/kg was expressed as ratio of average survival time; assay type: functional, Mus musculus; summary of the method: as §1
# [6] = test system: P388; assay: Antitumor activity in mice against leukemia P388 cells at 0.43 uM/kg; assay type: functional, Mus musculus
# Summary of the method: (§2)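 Mouse survival assay run under NCI protocols. Activity is expressed as T/C: average survival time of treated mice over untreated mice × 100. Values are usually the average of two tests. Toxicity is evaluated on day 5. A T/C above 120 is taken as activity.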
# [7] = test system: B16; assay: Antitumor activity in mice against melanoma B16 cells at 0.55 uM/kg was expressed as ratio of average survival time; assay type: functional, Mus musculus
# [8] = test system: B16; assay: Antitumor activity in mice against melanoma B16 cells at 0.55 uM/kg; assay type: functional, Mus musculus; summary of the method: as §2
# [9] = test system: B16; assay: Antitumor activity in mice against melanoma B16 cells at 1.1 uM/kg; assay type: functional, Mus musculus; summary of the method: as §2
# [10] = test system: P388; assay: Antitumor activity in mice against leukemia P388 cells at 0.85 uM/kg; assay type: functional, Mus musculus; summary of the method: as §2
# [11] = test system: B16; assay: Antitumor activity in mice against melanoma B16 cells at 2.2 uM/kg; assay type: functional, Mus musculus; summary of the method: as §2
# [12] = test system: P388; assay: Antitumor activity in mice against leukemia P388 cells at 1.7 uM/kg; assay type: functional, Mus musculus; summary of the method: as §2
# [13] = test system: B16; assay: Antitumor activity in mice against melanoma B16 cells at 1.1 uM/kg was expressed as ratio of average survival time; assay type: functional, Mus musculus
# [14] = test system: P388; assay: Antitumor activity in mice against leukemia P388 cells at 3.4 uM/kg; assay type: functional, Mus musculus; summary of the method: as §2
# [15] = test system: P388; assay: Antitumor activity in mice against leukemia P388 cells at 0.43 survival time; assay type: functional, Mus musculus; summary of the method: as §1
# [16] = test system: P388; assay: Antitumor activity in mice against leukemia P388 cells at 3.4 uM/kg was expressed as ratio average survival time; assay type: functional, Mus musculus; summary of the method: as §1
# [17] = test system: B16; assay: Antitumor activity in mice against melanoma B16 cells at 34.2 uM/kg was expressed as ratio of average survival time; assay type: functional, Mus musculus
# [18] = test system: P388; assay: Antitumor activity in mice against leukemia P388 cells at 8.9 uM/kg; assay type: functional, Mus musculus; summary of the method: as §1
# [19] = test system: B16; assay: Antitumor activity in mice against melanoma B16 cells at 8.6 uM/kg was expressed as ratio of average survival time; assay type: functional, Mus musculus
# [20] = test system: P388; assay: Antitumor activity in mice against leukemia P388 cells at 17.9 survival time; assay type: functional, Mus musculus; summary of the method: as §1
# [21] = test system: P388; assay: Antitumor activity in mice against leukemia P388 cells at 4.5 umol/kg; assay type: functional, Mus musculus; summary of the method: as §1
# [22] = test system: P388; assay: Antitumor activity in mice against leukemia P388 cells at 17.9 uM/kg; assay type: functional, Mus musculus; summary of the method: as §1
# [23] = test system: P388; assay: Antitumor activity in mice against leukemia P388 cells at 8.9 uM/kg was expressed as ratio of average survival time; assay type: functional, Mus musculus; summary of the method: as §1
# [24] = test system: P388; assay: Antitumor activity in mice against leukemia P388 cells at 4.5 umol/kg was expressed as ratio of average survival time; assay type: functional, Mus musculus; summary of the method: as §1
# [25] = test system: B16; assay: Antitumor activity in mice against melanoma B16 cells at 17.1 uM/kg was expressed as ratio of average survival time; assay type: functional, Mus musculus
# [26] = test system: P388; assay: Antitumor activity in mice against leukemia P388 cells at 1.7 umol/kg; assay type: functional, Mus musculus; summary of the method: as §2
# [27] = test system: P388; assay: Antitumor activity in mice against leukemia P388 cells at 0.86 uM/kg; assay type: functional, Mus musculus; summary of the method: as §2
# [28] = test system: P388; assay: Antitumor activity in mice against leukemia P388 cells at 0.86 survival time; assay type: functional, Mus musculus; summary of the method: as §1
# [29] = test system: P388; assay: Antitumor activity in mice against leukemia P388 cells at 1.7 umol/kg was expressed as ratio of average survival time; assay type: functional, Mus musculus; summary of the method: as §1
# [30] = test system: P388; assay: Antitumor activity in mice against leukemia P388 cells at 0.21 survival time; assay type: functional, Mus musculus; summary of the method: as §1
# [31] = test system: P388; assay: Antitumor activity in mice against leukemia P388 cells at 0.22 umol/kg was expressed as ratio of average survival time; assay type: functional, Mus musculus; summary of the method: as §1
# [32] = test system: B16; assay: Antitumor activity in mice against melanoma B16 cells at 0.04 uM/kg; assay type: functional, Mus musculus; summary of the method: as §2
# [33] = test system: B16; assay: Antitumor activity in mice against melanoma B16 cells at 0.04 uM/kg was expressed as ratio of average survival time; assay type: functional, Mus musculus
# [34] = test system: B16; assay: Antitumor activity in mice against melanoma B16 cells at 0.09 uM/kg was expressed as ratio of average survival time; assay type: functional, Mus musculus
# [35] = test system: B16; assay: Antitumor activity in mice against melanoma B16 cells at 0.16 uM/kg was expressed as ratio of average survival time; assay type: functional, Mus musculus
# [36] = test system: P388; assay: Antitumor activity in mice against leukemia P388 cells at 0.05 umol/kg was expressed as ratio of average survival time; assay type: functional, Mus musculus; summary of the method: as §1
# [37] = test system: P388; assay: Antitumor activity in mice against leukemia P388 cells at 0.11 umol/kg; assay type: functional, Mus musculus; summary of the method: as §2
# [38] = test system: P388; assay: Antitumor activity in mice against leukemia P388 cells at 0.22 umol/kg; assay type: functional, Mus musculus; summary of the method: as §2
# [39] = test system: B16; assay: Antitumor activity in mice against melanoma B16 cells at 0.09 uM/kg; assay type: functional, Mus musculus; summary of the method: as §2
# [40] = test system: B16; assay: Antitumor activity in mice against melanoma B16 cells at 0.17 umol/kg was expressed as ratio of average survival time; assay type: functional, Mus musculus
# [41] = test system: P388; assay: Antitumor activity in mice against leukemia P388 cells at 0.11 umol/kg was expressed as ratio of average survival time; assay type: functional, Mus musculus; summary of the method: as §1
# [42] = test system: P388; assay: Antitumor activity in mice against leukemia P388 cells at 0.05 umol/kg; assay type: functional, Mus musculus; summary of the method: as §2
# [43] = test system: P388; assay: Antitumor activity in mice against leukemia P388 cells at 1.4 uM/kg was expressed as ratio of average survival time; assay type: functional, Mus musculus
# [44] = test system: P388; assay: Antitumor activity in mice against leukemia P388 cells at 1.3 uM/kg was expressed as ratio of average survival time; assay type: functional, Mus musculus
compound,measurement,setting,value
COc1cccc(-c2c3cc(N)ccc3c3ccc(N)cc3[n+]2C)c1,IC50,[1],25 µM
same,IC50,[2],10 µM
C[n+]1c(-c2cccc(OCCOCCOc3cccc(-c4c5cc(N)ccc5c5ccc(N)cc5[n+]4C)c3)c2)c2cc(N)ccc2c2ccc(N)cc21.[Br-].[Br-],T/C,[3],142%
same,T/C,[4],156%
same,T/C,[5],132%
same,T/C,[6],20
same,T/C,[7],109%
same,T/C,[8],109
same,T/C,[9],127
same,IC50,[1],187 µM
same,T/C,[10],37
same,T/C,[11],142
same,IC50,[2],16 µM
same,T/C,[12],28
same,T/C,[13],127%
same,T/C,[14],39
same,T/C,[15],124%
same,T/C,[16],152%
CC[n+]1c(-c2ccccc2)c2cc(N)ccc2c2ccc(N)cc21.[Cl-],T/C,[17],135%
same,T/C,[18],18
same,T/C,[19],108%
same,T/C,[20],149%
same,IC50,[1],31 µM
same,T/C,[21],10
same,IC50,[2],11 µM
same,T/C,[22],24
same,T/C,[23],150%
same,T/C,[24],135%
same,T/C,[25],112%
C[n+]1c(-c2cccc(OCCCCCCCCCCOc3cccc(-c4c5cc(N)ccc5c5ccc(N)cc5[n+]4C)c3)c2)c2cc(N)ccc2c2ccc(N)cc21.[Cl-].[Cl-],T/C,[26],33
same,T/C,[27],15
same,T/C,[28],160%
same,IC50,[1],1.7 µM
same,T/C,[29],158%
same,IC50,[2],0.3 µM
same,T/C,[30],141%
same,T/C,[15],156%
C[n+]1c(-c2cccc(OCCCCCCCOc3cccc(-c4c5cc(N)ccc5c5ccc(N)cc5[n+]4C)c3)c2)c2cc(N)ccc2c2ccc(N)cc21.[Br-].[Br-],T/C,[31],120%
same,T/C,[32],116
same,T/C,[33],116%
same,T/C,[34],136%
same,T/C,[35],134%
same,T/C,[36],120%
same,IC50,[1],12 µM
same,IC50,[2],0.6 µM
same,T/C,[37],13
same,T/C,[38],40
same,T/C,[39],136
same,T/C,[40],138%
same,T/C,[41],126%
same,T/C,[42],5
COc1cccc2c1C(=O)c1c(O)c3c(c(O)c1C2=O)C[C@@](O)(C(C)=O)C[C@@H]3O[C@H]1C[C@H](N)[C@H](O)[C@H](C)O1 [DAUNORUBICIN],T/C,[43],160
COc1cccc2c1C(=O)c1c(O)c3c(c(O)c1C2=O)C[C@@](O)(C(=O)CO)C[C@@H]3O[C@H]1C[C@H](N)[C@H](O)[C@H](C)O1 [DOXORUBICIN],T/C,[44],197
